Published values gathered from unrelated publications.
Lines come from different studies, so protocols differ.
FLT3 N841I: Receptor-type tyrosine-protein kinase FLT3 (FLT3, Homo sapiens, UniProt P36888, N841I)
FLT3 D835H: Receptor-type tyrosine-protein kinase FLT3 (FLT3, Homo sapiens, UniProt P36888, D835H)
FLT3 R834Q: Receptor-type tyrosine-protein kinase FLT3 (FLT3, Homo sapiens, UniProt P36888, R834Q)
FLT3 autoinhibited: Receptor-type tyrosine-protein kinase FLT3, autoinhibited (FLT3, Homo sapiens, UniProt P36888)
FLT3 D835Y: Receptor-type tyrosine-protein kinase FLT3 (FLT3, Homo sapiens, UniProt P36888, D835Y)
FLT3: Receptor-type tyrosine-protein kinase FLT3 (FLT3, Homo sapiens, UniProt P36888)
FLT3 K663Q: Receptor-type tyrosine-protein kinase FLT3 (FLT3, Homo sapiens, UniProt P36888, K663Q)
FLT3 D835V/ITD: Receptor-type tyrosine-protein kinase FLT3 (FLT3, Homo sapiens, UniProt P36888, D835V/ITD)
FLT3 D835V: Receptor-type tyrosine-protein kinase FLT3 (FLT3, Homo sapiens, UniProt P36888, D835V)

| Compound | target | assay | setting | remaining binding [%] |
| --- | --- | --- | --- | --- |
| O=C(c1ccc(Nc2ncc(Cl)c(-c3ccc(Cl)s3)n2)cc1)N1CCC(N2CCCC2)CC1 | FLT3 N841I | binding, competition with immobilised ligand | 1 µM | 0.4 |
| O=C(NCC1CCOCC1)c1n[nH]cc1NC(=O)c1c(F)cccc1F | FLT3 D835H | binding, competition with immobilised ligand | 1 µM | 98 |
| Nc1ncc2c(n1)-c1c([nH]c3ccc(C#CC4CC4)cc13)CCCC2 | FLT3 R834Q | binding, competition with immobilised ligand | 1 µM | 79 |
| F[C@@H]1CCN(c2nccc(-c3cnn4ncccc34)n2)C1 | FLT3 autoinhibited | binding | 1 µM | 100 |
| Cc1cnc(Nc2ccc(C(=O)N3CCC(N4CCCC4)CC3)cc2)nc1-c1cc2ccccc2s1 | FLT3 N841I | binding, competition with immobilised ligand | 1 µM | 0 |
| CN(c1nccc(-c2cnn3ncccc23)n1)C1CC1 | FLT3 D835Y | binding | 1 µM | 85 |
| C=CC(=O)N1CCC(C(=O)NCC(=O)N2CCN(c3nc(-c4cnc(N)nc4C(F)F)nc(N4CCOCC4)n3)CC2)CC1 | FLT3 D835H | binding, competition with immobilised ligand | 1 µM | 100 |
| COc1cnc(Nc2cccc(S(N)(=O)=O)c2)nc1N1CCN(c2ccccc2)CC1 | FLT3 | binding, competition with immobilised ligand | 1 µM | 36 |
| COc1ncc2cc3ccccc3nc2c1C#N | FLT3 R834Q | cell-free assay, competition with immobilised ligand | 5 µM | 92 |
| COc1cnc(Nc2cccc(S(N)(=O)=O)c2)nc1N1CCN(c2ccccc2)C(=O)C1 | FLT3 K663Q | binding, competition with immobilised ligand | 1 µM | 87 |
| O=C(c1ccc(Nc2nccc(-c3cc4ccccc4s3)n2)cc1)N1CCC(N2CCCC2)CC1 | FLT3 D835H | binding, competition with immobilised ligand | 1 µM | 29 |
| O=C(NC1CCC1)c1ccc2nc(-c3cccc(NS(=O)(=O)NCCN4CCCCC4)c3)cn2c1 | Receptor-type tyrosine-protein kinase FLT3 (FLT3, Homo sapiens, UniProt P36888, F691L/ITD) | cell-free assay, competition with immobilised ligand | 10 µM | 80 |
| CN1CCN(c2ccc(Nc3nccc(-c4cccc([N+](=O)[O-])c4)n3)cc2C(F)(F)F)CC1 | FLT3 K663Q | binding | 10 µM | 0.2 |
| CC1CCCN1c1nccc(-c2cnn3ncccc23)n1 (centres unmarked) | FLT3 D835Y | binding | 1 µM | 100 |
| O=C(NCCCN1CCOCC1)c1ccc(Nc2nccc(-c3cc4ccccc4s3)n2)cc1 | FLT3 D835V/ITD | binding, competition with immobilised ligand | 1 µM | 12 |
| COc1ccnn2ncc(-c3ccnc(N(C)C)n3)c12 | FLT3 R834Q | binding | 1 µM | 87 |
| Cc1noc([C@H]2C[C@@H](c3ccc(C(F)(F)F)cc3)CN(C(=O)N3CCS(=O)(=O)C3)C2)n1 | FLT3 R834Q | cell-free assay, competition with immobilised ligand | 1 µM | 91 |
| c1cncc(-c2cccc(Nc3nccc(NC4CCCCC4)n3)c2)c1 | FLT3 D835Y | binding, competition with immobilised ligand | 10 µM | 1.4 |

| Compound | target | assay | setting | remaining binding [%] |
| --- | --- | --- | --- | --- |
| C[C@@H]1CN(c2ccc3ncc(-c4ccc5[nH]nc(C6CC6)c5c4)n3n2)C[C@H](C)O1 | FLT3 | binding, competition with immobilised ligand | 50 nM | 31 |
| c1ccc(N2CCN(Cc3nc4ccccc4[nH]3)CC2)nc1 | FLT3 | binding, competition with immobilised ligand | 1 µM | 100 |
| CN(C)c1ncc(F)c(-c2cnn3ncccc23)n1 | FLT3 autoinhibited | binding | 1 µM | 72 |
| CCN1CCN(Cc2ccc(C(=O)Nc3ccc(C)c(Oc4ccc5c(c4)CC(=O)N5)c3)cc2C(F)(F)F)CC1 | FLT3 autoinhibited | binding, competition with immobilised ligand | 1 µM | 100 |
| C[C@@H](c1ccc(-n2cnc3c(N)ncnc32)cc1)N1CCc2nn(C)c(Cc3ccccc3)c2C1=O | FLT3 autoinhibited | binding, competition with immobilised ligand | 0.1 µM | 84 |
| CN(C)C(=O)Cn1cc(-c2nc(C3(c4ccc(-c5cnc(N)nc5)cc4)CC3)no2)cn1 | FLT3 D835V/ITD | cell-free assay, competition with immobilised ligand | 1 µM | 89 |
| CN1CCN(c2ccc(Nc3nccc(-c4ccccc4)n3)cc2C(F)(F)F)CC1 | FLT3 K663Q | binding | 10 µM | 0.35 |
| O=C(NCCCC1CCCCC1)c1ccc(CNC(=O)c2cnn(-c3ccccc3)c2C(F)(F)F)cc1 | FLT3 R834Q | cell-free assay, competition with immobilised ligand | 0.1 µM | 100 |
| N[C@H]1CCN(c2nccc(-c3cnn4ncccc34)n2)C1 | FLT3 D835V | binding | 1 µM | 61 |
| CN(C)C(=O)Cn1cc(-c2nc([C@@](C)(c3ccc(-c4cnc(N)nc4)cc3)C3CC3)no2)cn1 | FLT3 | cell-free assay, competition with immobilised ligand | 1 µM | 97 |
| c1cnn2ncc(-c3ccnc(N4CCC45COC5)n3)c2c1 | FLT3 D835V | binding | 1 µM | 20 |
| CCC(=N\O)/C(C)=C/c1ccc(F)cc1 | FLT3 autoinhibited | cell-free assay, competition with immobilised ligand | 1 µM | 86 |
| O=C(Nc1c[nH]nc1C(=O)NC1CCNCC1)c1cc(F)cc(F)c1 | FLT3 autoinhibited | binding, competition with immobilised ligand | 1 µM | 85 |
| COc1ccc2cc(OCC3(C(=O)O)CN(C(=O)c4ccc(F)cc4)C3)ccc2c1 | FLT3 R834Q | cell-free assay, competition with immobilised ligand | 1 µM | 100 |
| O=C(NCCCN1CCOCC1)c1ccc(Nc2ncc(Cl)c(-c3ccc(Cl)s3)n2)cc1 | FLT3 K663Q | binding, competition with immobilised ligand | 1 µM | 2 |
| COc1cc(-c2cn(C3CCc4ccccc4N(CC(F)(F)F)C3=O)nn2)ccc1-n1ccc(C)n1 (centres unmarked) | FLT3 | cell-free assay, competition with immobilised ligand | 1 µM | 85 |
| CNC(=O)[C@@H]1CC[C@@H](n2c(-c3ccc4cnccc4c3)nc3ccc(C(=O)NCc4cccc(C(N)=O)c4)cc32)C1 | FLT3 N841I | binding, competition with immobilised ligand | 1 µM | 100 |
